Experimental data from ChEMBL document CHEMBL4028913, “Discovery of Novel Potent VEGFR-2 Inhibitors Exerting Significant Antiproliferative Activity against Cancer Cell Lines” (J Med Chem, 2018).
Calls of active or inactive are those of the source. The calls are words filed in the database; no cut-off is given here.

Columns and labels:
A-431 = test: Growth inhibition of human A431 cells at 10 uM after 72 hrs by CellTiter-Glo assay relative to control; format: functional; settings: A-431, 72 h, read-out: GI
In short: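 A431 cells seeded at 2000–4000 cells/well and treated with 10 μM final compound, 0.1% DMSO, for 72 h at 37 °C, 5% CO2. Viability read by CellTiter-Glo. Inhibition ratio = 1 − Vsample/Vvehicle control; triplicate.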

MDA-MB-435 [1] = test: Growth inhibition of human MDA-MB-435 cells at 10 uM after 72 hrs by CellTiter-Glo assay relative to control; format: functional; settings: MDA-MB-435, 72 h, read-out: GI
In short: (§1)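 Cells in exponential phase seeded at 2000–4000 cells/well, then exposed 72 h at 37 °C, 5% CO2 with 0.1% final DMSO. Single-point screen at 10 μM final. […] Read-out was CellTiter-Glo luminescence.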

HUVEC [2] = test: Growth inhibition of HUVEC at 10 uM after 72 hrs by CellTiter-Glo assay relative to control; format: functional; settings: Homo sapiens, read-out: GI; in short: as §1
HUVEC [3] = test: Growth inhibition of HUVEC after 72 hrs by CellTiter-Glo assay; format: functional, cell-based; settings: Homo sapiens; in short: as §1
MDA-MB-435 [4] = test: Growth inhibition of human MDA-MB-435 cells after 72 hrs by CellTiter-Glo assay; format: functional, cell-based; settings: MDA-MB-435, 72 h; in short: as §1
[5] = biological target: T1, Vascular endothelial growth factor receptor 2 (Homo sapiens, UniProt P35968)
[6] = biological target: T1, Vascular endothelial growth factor receptor 2; settings: at 10 µM
[7] = biological target: Tyrosine-protein kinase HCK (Homo sapiens) (UniProt P08631); test: Inhibition of human HCK at 0.5 uM relative to control
[8] = biological target: Ephrin type-A receptor 8 (Homo sapiens) (UniProt P29322); test: Inhibition of human EPHA8 at 0.5 uM relative to control
[9] = biological target: Ephrin type-A receptor 3 (Homo sapiens) (UniProt P29320); test: Inhibition of human EPHA3 at 0.5 uM relative to control
[10] = biological target: Vascular endothelial growth factor receptor 3 (Homo sapiens) (UniProt P35916); test: Inhibition of human Flt4 at 0.5 uM relative to control
[11] = biological target: Ephrin type-A receptor 5 (Homo sapiens) (UniProt P54756); test: Inhibition of human EPHA5 at 0.5 uM relative to control
[12] = biological target: Ephrin type-A receptor 2 (Homo sapiens) (UniProt P29317); test: Inhibition of human EPHA2 at 0.5 uM relative to control
[13] = biological target: STE20-like serine/threonine-protein kinase (Homo sapiens) (UniProt Q9H2G2); test: Inhibition of human SLK at 0.5 uM relative to control
[14] = biological target: Mitogen-activated protein kinase kinase kinase kinase 5 (Homo sapiens) (UniProt Q9Y4K4); test: Inhibition of human KHS at 0.5 uM relative to control
[15] = biological target: TRAF2 and NCK-interacting protein kinase (Homo sapiens) (UniProt Q9UKE5); test: Inhibition of human TNIK at 0.5 uM relative to control
[16] = biological target: Ephrin type-A receptor 7 (Homo sapiens) (UniProt Q15375); test: Inhibition of human EPHA7 at 0.5 uM relative to control
[17] = biological target: Receptor-type tyrosine-protein kinase FLT3 (Homo sapiens) (UniProt P36888); test: Inhibition of human Flt3 at 0.5 uM relative to control
Homo sapiens [18] = organism: Homo sapiens; test: Inhibition of human DDR at 0.5 uM relative to control
[19] = biological target: Vascular endothelial growth factor receptor 1 (Homo sapiens) (UniProt P17948); test: Inhibition of human Flt1 at 0.5 uM relative to control
Homo sapiens [20] = organism: Homo sapiens; test: Inhibition of human PDGFR at 0.5 uM relative to control
[21] = biological target: Ephrin type-A receptor 4 (Homo sapiens) (UniProt P54764); test: Inhibition of human EPHA4 at 0.5 uM relative to control
Ephrin type-A receptor 4 (Homo sapiens), sequence (P54764 whole entry): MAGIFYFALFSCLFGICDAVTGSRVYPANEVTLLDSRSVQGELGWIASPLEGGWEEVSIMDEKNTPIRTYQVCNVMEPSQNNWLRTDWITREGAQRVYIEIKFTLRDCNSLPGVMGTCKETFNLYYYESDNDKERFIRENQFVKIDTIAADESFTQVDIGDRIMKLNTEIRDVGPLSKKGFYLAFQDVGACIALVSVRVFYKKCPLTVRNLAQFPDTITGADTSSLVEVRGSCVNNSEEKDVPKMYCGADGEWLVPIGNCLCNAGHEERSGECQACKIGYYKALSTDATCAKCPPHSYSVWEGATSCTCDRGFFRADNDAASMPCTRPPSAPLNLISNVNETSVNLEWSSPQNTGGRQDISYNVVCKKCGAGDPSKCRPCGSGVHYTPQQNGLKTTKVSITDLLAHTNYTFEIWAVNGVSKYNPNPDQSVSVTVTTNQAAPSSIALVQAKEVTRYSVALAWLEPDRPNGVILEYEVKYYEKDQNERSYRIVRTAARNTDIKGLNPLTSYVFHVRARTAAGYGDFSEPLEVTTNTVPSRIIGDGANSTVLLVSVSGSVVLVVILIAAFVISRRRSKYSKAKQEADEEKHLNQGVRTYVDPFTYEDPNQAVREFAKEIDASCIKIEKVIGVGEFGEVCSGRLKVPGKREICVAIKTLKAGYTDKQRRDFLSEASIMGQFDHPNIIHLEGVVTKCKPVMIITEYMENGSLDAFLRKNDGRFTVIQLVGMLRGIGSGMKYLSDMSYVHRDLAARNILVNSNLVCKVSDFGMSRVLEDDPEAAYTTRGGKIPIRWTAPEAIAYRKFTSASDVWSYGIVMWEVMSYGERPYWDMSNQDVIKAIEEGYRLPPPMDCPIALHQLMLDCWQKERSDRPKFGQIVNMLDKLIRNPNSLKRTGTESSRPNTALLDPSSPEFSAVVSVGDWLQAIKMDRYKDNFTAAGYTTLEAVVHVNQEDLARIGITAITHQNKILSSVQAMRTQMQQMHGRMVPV

T1 sequence (P35968 whole entry): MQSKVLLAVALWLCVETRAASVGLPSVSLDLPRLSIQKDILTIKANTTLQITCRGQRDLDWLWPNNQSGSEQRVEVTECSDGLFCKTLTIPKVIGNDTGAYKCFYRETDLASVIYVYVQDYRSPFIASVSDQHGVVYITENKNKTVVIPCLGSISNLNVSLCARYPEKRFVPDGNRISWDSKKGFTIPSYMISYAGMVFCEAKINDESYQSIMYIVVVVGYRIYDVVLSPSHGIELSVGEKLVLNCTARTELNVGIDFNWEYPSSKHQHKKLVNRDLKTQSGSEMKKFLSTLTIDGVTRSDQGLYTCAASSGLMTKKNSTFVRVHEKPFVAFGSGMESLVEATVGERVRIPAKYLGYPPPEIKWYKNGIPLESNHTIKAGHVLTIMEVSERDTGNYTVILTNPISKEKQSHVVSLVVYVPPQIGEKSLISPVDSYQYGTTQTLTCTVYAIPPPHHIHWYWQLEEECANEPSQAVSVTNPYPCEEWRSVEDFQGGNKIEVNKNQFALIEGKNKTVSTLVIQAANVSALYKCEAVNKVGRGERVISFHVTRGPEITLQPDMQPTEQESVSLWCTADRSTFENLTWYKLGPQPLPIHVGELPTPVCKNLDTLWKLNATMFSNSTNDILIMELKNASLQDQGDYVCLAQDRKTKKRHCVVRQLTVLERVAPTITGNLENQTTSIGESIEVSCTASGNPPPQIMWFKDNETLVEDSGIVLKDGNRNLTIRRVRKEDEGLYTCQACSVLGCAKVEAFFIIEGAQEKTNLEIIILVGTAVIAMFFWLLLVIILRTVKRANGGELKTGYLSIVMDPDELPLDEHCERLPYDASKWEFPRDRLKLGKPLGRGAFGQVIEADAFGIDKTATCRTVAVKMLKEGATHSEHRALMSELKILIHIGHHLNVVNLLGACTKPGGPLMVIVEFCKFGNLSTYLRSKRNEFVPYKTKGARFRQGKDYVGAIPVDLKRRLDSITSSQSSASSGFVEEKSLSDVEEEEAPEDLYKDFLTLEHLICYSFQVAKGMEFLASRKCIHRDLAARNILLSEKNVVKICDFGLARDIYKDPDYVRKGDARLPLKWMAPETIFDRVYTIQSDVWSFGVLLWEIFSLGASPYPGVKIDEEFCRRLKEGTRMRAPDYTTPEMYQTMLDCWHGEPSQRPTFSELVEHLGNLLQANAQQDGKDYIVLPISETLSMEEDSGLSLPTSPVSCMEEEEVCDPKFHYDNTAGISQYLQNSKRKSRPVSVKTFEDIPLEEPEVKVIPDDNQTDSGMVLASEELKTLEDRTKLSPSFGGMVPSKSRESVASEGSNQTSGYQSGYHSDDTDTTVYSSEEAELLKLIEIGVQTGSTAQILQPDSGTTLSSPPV
Ephrin type-A receptor 5 (Homo sapiens), sequence (P54756 whole entry): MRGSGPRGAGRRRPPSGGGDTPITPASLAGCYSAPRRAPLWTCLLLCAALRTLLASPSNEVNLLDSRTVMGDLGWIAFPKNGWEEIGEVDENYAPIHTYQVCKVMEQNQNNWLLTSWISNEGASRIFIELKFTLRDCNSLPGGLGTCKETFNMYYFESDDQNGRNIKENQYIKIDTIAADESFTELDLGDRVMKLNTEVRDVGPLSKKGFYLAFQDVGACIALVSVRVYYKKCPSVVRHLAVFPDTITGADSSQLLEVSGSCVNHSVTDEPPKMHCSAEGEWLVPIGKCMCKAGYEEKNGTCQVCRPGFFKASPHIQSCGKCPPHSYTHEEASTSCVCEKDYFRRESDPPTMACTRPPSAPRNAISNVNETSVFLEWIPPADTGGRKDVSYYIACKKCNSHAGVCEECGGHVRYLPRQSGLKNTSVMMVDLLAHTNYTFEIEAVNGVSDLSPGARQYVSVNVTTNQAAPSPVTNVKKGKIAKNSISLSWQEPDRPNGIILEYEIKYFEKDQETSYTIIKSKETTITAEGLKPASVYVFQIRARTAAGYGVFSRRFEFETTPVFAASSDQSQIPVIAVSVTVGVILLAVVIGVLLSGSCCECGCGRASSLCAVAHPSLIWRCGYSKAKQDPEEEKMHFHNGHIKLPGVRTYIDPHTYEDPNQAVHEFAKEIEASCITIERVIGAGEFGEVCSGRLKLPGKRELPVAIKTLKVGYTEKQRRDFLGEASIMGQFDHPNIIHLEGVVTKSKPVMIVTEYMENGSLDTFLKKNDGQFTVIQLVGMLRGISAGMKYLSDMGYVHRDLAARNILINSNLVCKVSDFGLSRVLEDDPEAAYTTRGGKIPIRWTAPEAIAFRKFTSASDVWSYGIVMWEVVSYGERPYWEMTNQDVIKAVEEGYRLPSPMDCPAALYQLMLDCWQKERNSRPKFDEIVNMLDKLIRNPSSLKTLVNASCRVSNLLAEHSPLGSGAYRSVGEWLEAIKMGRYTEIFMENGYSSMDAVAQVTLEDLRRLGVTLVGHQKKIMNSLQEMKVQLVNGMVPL
Ephrin type-A receptor 2 (Homo sapiens), sequence (P29317 whole entry): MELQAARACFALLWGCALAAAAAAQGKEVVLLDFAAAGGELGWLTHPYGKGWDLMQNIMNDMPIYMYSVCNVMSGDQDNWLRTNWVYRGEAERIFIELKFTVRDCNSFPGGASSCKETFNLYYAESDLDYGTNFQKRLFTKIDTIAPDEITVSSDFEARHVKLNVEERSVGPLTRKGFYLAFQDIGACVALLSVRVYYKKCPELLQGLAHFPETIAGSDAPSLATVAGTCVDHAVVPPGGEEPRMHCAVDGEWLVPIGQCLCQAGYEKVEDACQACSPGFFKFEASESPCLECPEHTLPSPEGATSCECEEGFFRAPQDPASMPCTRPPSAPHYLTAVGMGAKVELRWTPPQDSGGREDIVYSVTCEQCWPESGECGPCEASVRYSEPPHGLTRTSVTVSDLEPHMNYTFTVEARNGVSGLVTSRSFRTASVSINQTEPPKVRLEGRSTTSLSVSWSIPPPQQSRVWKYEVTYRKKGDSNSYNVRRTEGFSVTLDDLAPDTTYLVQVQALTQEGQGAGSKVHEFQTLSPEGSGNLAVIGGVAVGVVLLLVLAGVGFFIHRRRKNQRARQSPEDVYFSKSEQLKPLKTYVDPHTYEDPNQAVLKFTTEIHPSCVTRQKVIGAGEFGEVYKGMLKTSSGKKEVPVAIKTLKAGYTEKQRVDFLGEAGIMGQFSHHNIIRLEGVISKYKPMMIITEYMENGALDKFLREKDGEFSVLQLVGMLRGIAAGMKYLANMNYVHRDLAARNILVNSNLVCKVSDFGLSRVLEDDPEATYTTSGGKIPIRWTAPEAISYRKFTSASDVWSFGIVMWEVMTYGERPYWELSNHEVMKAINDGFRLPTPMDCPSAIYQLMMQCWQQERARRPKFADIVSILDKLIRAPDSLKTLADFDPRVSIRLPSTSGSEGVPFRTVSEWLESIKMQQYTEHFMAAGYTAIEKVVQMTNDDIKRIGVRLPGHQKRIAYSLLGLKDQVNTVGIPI
Tyrosine-protein kinase HCK (Homo sapiens), sequence (P08631 2-526 limits assumed): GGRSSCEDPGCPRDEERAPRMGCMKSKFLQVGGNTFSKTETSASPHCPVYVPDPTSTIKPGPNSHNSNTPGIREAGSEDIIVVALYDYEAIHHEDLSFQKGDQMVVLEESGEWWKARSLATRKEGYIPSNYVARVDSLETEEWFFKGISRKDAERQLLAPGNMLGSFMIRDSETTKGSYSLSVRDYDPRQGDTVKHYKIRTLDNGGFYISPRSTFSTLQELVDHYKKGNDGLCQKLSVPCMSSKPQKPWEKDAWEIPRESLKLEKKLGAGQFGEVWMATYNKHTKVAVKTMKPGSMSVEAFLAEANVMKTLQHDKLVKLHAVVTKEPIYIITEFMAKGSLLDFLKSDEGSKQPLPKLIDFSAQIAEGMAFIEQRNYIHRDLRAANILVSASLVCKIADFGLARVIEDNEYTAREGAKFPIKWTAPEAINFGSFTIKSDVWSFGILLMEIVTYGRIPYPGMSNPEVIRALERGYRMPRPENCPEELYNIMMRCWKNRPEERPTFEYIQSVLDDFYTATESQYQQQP

Row | Structure (SMILES) | inhibition of growth at 10 µM (A-431) | inhibition of growth at 10 µM (MDA-MB-435 [1]) | inhibition of growth at 10 µM (HUVEC [2]) | IC50 (HUVEC [3]) | other results
1 | COc1cc2ncnc(Oc3ccc(NC(=O)NC4CC4)c4ccccc34)c2cc1OC | 15.1% | 1.48% | 63.9% | – | –
2 | COc1cc2ncnc(Oc3ccc(NC(=O)Nc4ccc(Cl)c(C(F)(F)F)c4)c4ccccc34)c2cc1OC | 14.9% | 95.1% | 82.9% | 2.97 µM | IC50 (MDA-MB-435 [4]): 3.79 µM
3 | COc1cc2ncnc(Oc3ccc(NC(=O)Nc4cccc(C(F)(F)F)c4)c4ccccc34)c2cc1OC | -4.51% | 24.5% | 66.8% | – | IC50 [5]: 0.0288 µM; inhibition [6]: 99%
4 | CCN(CC)CCNC(=O)c1c(C)[nH]c(/C=C2\C(=O)Nc3ccc(F)cc32)c1C | – | – | – | – | inhibition [7]: Active; inhibition [8]: Active; inhibition [9]: Active; inhibition [10]: Active; inhibition [11]: Active; inhibition [12]: Active; inhibition [13]: Active; inhibition [14]: Active; inhibition [15]: Active; inhibition [16]: Active; inhibition [17]: Active; inhibition (Homo sapiens [18]): Active; inhibition [19]: Active; inhibition (Homo sapiens [20]): Active; inhibition [21]: Active
5 | COc1cc2ncnc(Oc3ccc(NS(=O)(=O)c4ccccc4)c4ccccc34)c2cc1OC | – | – | – | – | IC50 [5]: > 10 µM; inhibition [6]: 44.3%
6 | COc1cc2ncnc(Oc3ccc(NC(=O)Nc4ccc(Cl)c(C(F)(F)F)c4)c4cccnc34)c2cc1OC | 21% | 44.3% | 51.5% | – | –
7 | COc1cc2ncnc(Oc3ccc(NC(=O)Nc4cc(C)on4)c4ccccc34)c2cc1OC | -1.52% | 0.23% | 61.9% | – | –
8 | COc1cc2ncnc(Oc3ccc(NC(=O)Nc4cnn(C(C)C)c4)c4ccccc34)c2cc1OC | 49.9% | 27.7% | 93.6% | 0.63 µM | –
9 | CNC(=O)c1cc(Oc2ccc(NC(=O)Nc3ccc(Cl)c(C(F)(F)F)c3)cc2)ccn1 [SORAFENIB] | 68.9% | 91.9% | 84.7% | 1.49 µM | IC50 (MDA-MB-435 [4]): 2.11 µM
